Results from PMC11248911 (RSC Advances, 2024).
Where two headings read alike, the source gives them in different places.

Key:
[1] = tested on: MCF-7 human cancer cell line; test: In vitro antiproliferative activity, LDH release assay, MCF-7; assay type: cell-based; details: for IC50: Homo sapiens
Method in brief: (§1)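 Cells were grown in RPMI-1640 with 10% heat-inactivated FBS and penicillin/streptomycin at 37 °C, 5% CO2. Seeded at 2 × 10^5 cells per well, grown 18 h, then treated with a concentration series for 48 h. LDH in supernatant and in 6% Triton X-100 lysate was read kinetically for 1 min at 340 nm, using pH 7.5 phosphate buffer with 4.6 mM pyruvate and β-NADH. Release was taken as % of total; IC50 by probit, thrice in triplicate.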

[2] = tested on: normal human skin fibroblast (BJ-1) cell line; test: In vitro antiproliferative activity, LDH release assay, BJ-1 normal cells; assay type: cell-based; details: 48 h, read-out: BJ-1 IC50
Method in brief: as §1

aminopeptidase N (APN) = aminopeptidase N (APN) (Homo sapiens, UniProt P15144); test: In vitro APN inhibition assay; assay type: biochemical
aminopeptidase N (APN), sequence (P15144 whole entry): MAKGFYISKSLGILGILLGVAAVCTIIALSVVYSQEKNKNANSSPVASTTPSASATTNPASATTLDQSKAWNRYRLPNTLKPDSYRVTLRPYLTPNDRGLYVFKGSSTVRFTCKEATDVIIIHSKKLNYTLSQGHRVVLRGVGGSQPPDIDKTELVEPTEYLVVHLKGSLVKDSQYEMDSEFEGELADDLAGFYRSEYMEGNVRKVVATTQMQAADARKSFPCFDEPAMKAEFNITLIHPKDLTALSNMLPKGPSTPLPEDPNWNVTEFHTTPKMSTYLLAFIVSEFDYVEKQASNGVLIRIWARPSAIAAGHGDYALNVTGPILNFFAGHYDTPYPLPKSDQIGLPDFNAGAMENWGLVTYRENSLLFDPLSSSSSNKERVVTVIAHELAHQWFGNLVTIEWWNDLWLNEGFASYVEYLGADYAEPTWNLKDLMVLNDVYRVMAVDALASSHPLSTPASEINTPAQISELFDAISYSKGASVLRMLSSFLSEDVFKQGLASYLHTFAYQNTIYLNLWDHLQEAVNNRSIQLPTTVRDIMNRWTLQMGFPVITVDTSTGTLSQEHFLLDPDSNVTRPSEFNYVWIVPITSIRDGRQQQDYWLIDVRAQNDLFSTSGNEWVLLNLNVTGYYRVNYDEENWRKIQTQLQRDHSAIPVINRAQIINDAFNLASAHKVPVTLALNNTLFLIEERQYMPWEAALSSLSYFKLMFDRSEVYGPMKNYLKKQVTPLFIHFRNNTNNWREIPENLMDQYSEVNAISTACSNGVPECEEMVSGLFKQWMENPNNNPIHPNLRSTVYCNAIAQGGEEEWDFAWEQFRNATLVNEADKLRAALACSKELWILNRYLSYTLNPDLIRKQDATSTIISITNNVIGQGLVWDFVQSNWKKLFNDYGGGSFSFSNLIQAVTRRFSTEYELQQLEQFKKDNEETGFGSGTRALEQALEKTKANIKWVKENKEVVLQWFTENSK
Method in brief: (§2)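 Enzyme activity kits were run per manufacturer's instructions. Experiments were done in triplicate (n = 3) and reported as mean ± SD. IC50s were derived by probit analysis.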

MCF-7 cells [3] = test: Apoptosis assay, Annexin-V/FITC and PI flow cytometry; assay type: cell-based, human; details: MCF-7, 48 h
VEGFR2 = assay type: biochemical, human; details: biomarker for angiogenesis
MCF-7 cells [4] = test: Wound healing; assay type: cell-based, human; details: control cells 97.03%
MMP9 = test: In vitro MMP9 inhibition assay; assay type: biochemical, human; details: biomarker for invasion
Method in brief: as §2

MCF-7 cells [5] = test: Cell cycle analysis by flow cytometry; assay type: cell-based, human; details: MCF-7, 48 h
[6] = MCF7, 48 h, read-out: MCF-7 IC50
[7] = MCF7, read-out: MCF-7 Experimental activity (pIC50) (converted)

| Compound | IC50 [1, 6] | IC50 [1, 7] | also measured |
| --- | --- | --- | --- |
| CC1=NN(c2nc(-c3ccc(F)cc3)cs2)C(c2ccccc2)C1 (stereo not shown) [Compound 11, 1-(4-(4-Fluorophenyl)thiazol-2-yl)-4,5-dihydro-3-methyl-5-phenyl-1H-pyrazole] | 6.9 ± 0.2 µM | 6.9 µM |  |
| CC1=NN(c2ccccc2Cl)C(c2ccccc2)C1 (stereo not shown) [Compound 3, 1-(2-Chlorophenyl)-4,5-dihydro-3-methyl-5-phenyl-1H-pyrazole] | 8.8 ± 0.5 µM | 8.8 µM |  |
| CCNC(=S)N1N=C(C)CC1c1ccccc1 (stereo not shown) [Compound 7, N-Ethyl-4,5-dihydro-3-methyl-5-phenylpyrazole-1-carbothioamide] | 5.8 ± 0.2 µM | 5.8 µM | IC50 [2]: 18.7 ± 1.5 µM |
| CC1=NN(c2nc(-c3ccc(Cl)cc3Cl)cs2)C(c2ccccc2)C1 (stereo not shown) [Compound 13, 1-(4-(2,4-Dichlorophenyl)thiazol-2-yl)-4,5-dihydro-3-methyl-5-phenyl-1H-pyrazole] | 6.7 ± 0.2 µM | 6.7 µM |  |
| CNC(=S)N1N=C(C)CC1c1ccccc1 (stereo not shown) [Compound 6, 4,5-Dihydro-N,3-dimethyl-5-phenylpyrazole-1-carbothioamide] | 6.4 ± 0.3 µM | 6.4 µM | IC50 [2]: 18.2 ± 1.5 µM |
| CC1=NN(C(=S)NCc2ccccc2)C(c2ccccc2)C1 (stereo not shown) [Compound 9, N-Benzyl-4,5-dihydro-3-methyl-5-phenylpyrazole-1-carbothioamide] | 7 ± 0.3 µM | 7 µM |  |
| CC1=NN(c2nc(-c3ccccc3)cs2)C(c2ccccc2)C1 (stereo not shown) [Compound 10, 4,5-Dihydro-3-methyl-5-phenyl-1-(4-phenylthiazol-2-yl)-1H-pyrazole] | 7.6 ± 0.3 µM | 7.6 µM |  |
| COc1ccc(-c2csc(N3N=C(C)CC3c3ccccc3)n2)cc1 (stereo not shown) [Compound 12, 4,5-Dihydro-1-(4-(4-methoxyphenyl)thiazol-2-yl)-3-methyl-5-phenyl-1H-pyrazole] | 7.1 ± 0.2 µM | 7.1 µM |  |
| CC1=NN(C(=S)Nc2ccccc2)C(c2ccccc2)C1 (stereo not shown) [Compound 8, 4,5-Dihydro-3-methyl-N,5-diphenylpyrazole-1-carbothioamide] | 6.2 ± 0.2 µM | 6.2 µM | selectivity index (SI) ([1]; BJ-1 versus MCF-7): 4.7; IC50 (aminopeptidase N (APN)): 15.8 µM; late apoptosis (MCF-7 cells [3]; control 0.15%): 17.11%; early apoptosis (MCF-7 cells [3]; control 0.37%): 11.52%; total MCF-7 cell death (MCF-7 cells [3]; control 1.95%): 32.91%; VEGFR2 inhibition pIC50 (VEGFR2): 6.7; percentage closure of the wound gap (MCF-7 cells [4]): 57.77%; IC50 [2]: 29.1 ± 2.3 µM; MMP9 inhibition pIC50 (MMP9): 6.4; cell population in S phase (MCF-7 cells [5]; control 24.79%): 23.02%; cell population in G0/G1 phase (MCF-7 cells [5]; control 65.02%): 72.11% |
| O=c1c(O)c(-c2ccc(O)c(O)c2)oc2cc(O)cc(O)c12 [quercetin, reference compound] |  |  | MMP9 inhibition pIC50 (MMP9): 6.7 |
| CC1=NN(c2c(Cl)cc(Cl)cc2Cl)C(c2ccccc2)C1 (stereo not shown) [Compound 4, 1-(2,4,6-Trichlorophenyl)-4,5-dihydro-3-methyl-5-phenyl-1H-pyrazole] | 8.1 ± 0.5 µM | 8.1 µM |  |

The next lines start with results.

| IC50 [1, 6] | IC50 [1, 7] | Compound | also measured |
| --- | --- | --- | --- |
| 6.6 ± 0.2 µM | 6.6 µM | CC1=NN(C2=NC(=O)C(=Cc3ccc(F)cc3)S2)C(c2ccccc2)C1 (stereo not shown) [Compound 16, 5-(4-Fluorobenzylidene)-2-(4,5-dihydro-3-methyl-5-phenylpyrazol-1-yl)thiazol-4(5H)-one] |  |
| 8.6 ± 0.3 µM | 8.6 µM | CC1=NN(C2=NC(=O)C(C)S2)C(c2ccccc2)C1 (stereo not shown) [Compound 15, 2-(4,5-Dihydro-3-methyl-5-phenylpyrazol-1-yl)-5-methylthiazol-4(5H)-one] |  |
| 7 ± 0.3 µM | 7 µM | COc1ccc(C=C2SC(N3N=C(C)CC3c3ccccc3)=NC2=O)cc1 (stereo not shown) [Compound 17, 5-(4-Methoxybenzylidene)-2-(4,5-dihydro-3-methyl-5-phenylpyrazol-1-yl)thiazol-4(5H)-one] |  |
| 4.9 ± 0.3 µM |  | COc1cccc2c1C(=O)c1c(O)c3c(c(O)c1C2=O)C[C@@](O)(C(=O)CO)C[C@@H]3O[C@H]1C[C@H](N)[C@H](O)[C@H](C)O1 [Doxorubicin, reference compound] | IC50 [2]: 12.9 ± 1.3 µM |
| 6.9 ± 0.2 µM | 6.9 µM | CC1=NN(C2=NC(=O)C(=Cc3ccc(Cl)cc3Cl)S2)C(c2ccccc2)C1 (stereo not shown) [Compound 18, 5-(2,4-Dichlorobenzylidene)-2-(4,5-dihydro-3-methyl-5-phenylpyrazol-1-yl)thiazol-4(5H)-one] |  |
| 7.5 ± 0.2 µM | 7.5 µM | COc1ccc(C=C2SC(N3N=C(C)CC3c3ccccc3)=NC2=O)cc1OC (stereo not shown) [Compound 19, 5-(3,4-Dimethoxybenzylidene)-2-(4,5-dihydro-3-methyl-5-phenylpyrazol-1-yl)thiazol-4(5H)-one] |  |
